The source of these data is ChEMBL document CHEMBL1144910, “S-acyl-2-thioethyl aryl phosphotriester derivatives of AZT: synthesis, antiviral activity, and stability study” (J Med Chem, 2003).

Data set [1] concerns MT4. Briefly: Effective concentration required to inhibit the replication of HIV-1 by 50% in MT-4 cells. The data set is classed as functional, cell-based. The settings on record: Homo sapiens. An outline of the steps:
(§1)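 Cells infected with HIV-1; EC50 is the concentration inhibiting viral replication by 50%. Values are averages of at least three separate experiments, with variation below ±10%.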

The test system of data set [2] is CEM-SS. Kind of data set: Cytotoxic concentration required to reduce the viability […] by 50% in CEM-SS cells. As to conditions: Homo sapiens. The data set is classed as functional. An outline of the steps:
(§2)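 Viability measured in uninfected cells of each line; CC50 is the concentration reducing viability by 50%. Values are averages of at least three separate experiments, with variation under standard operating procedures below ±10%.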

For data set [3], the system named is MT4. Kind of data set: Cytotoxic concentration required to reduce the viability […] by 50% MT-4 cells. In kind it is functional. The settings on record: Homo sapiens. An outline of the steps:
as §2

For data set [4], the system named is CCRF-CEM. Kind of data set: Cytotoxic concentration required to reduce the viability […] by 50% in CEM/TK cells. As to conditions: Homo sapiens. The data set is classed as functional. An outline of the steps:
as §2

Data set [5] can be described thus: In vitro Apparent partition coefficients of mixed aryl phosphodiester was determined. In kind it is physicochemical. As to conditions: octanol/water. An outline of the steps:
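Apparent log P by an adapted shake-flask method, partitioning between 1-octanol and 0.02 M potassium phosphate buffer at pH 7.2. Each compound was run in triplicate.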

The subject of data set [6] is CEM-SS. Briefly: Effective concentration required to inhibit the replication of HIV-1 by 50% in CEM-SS cells. The data set is classed as functional, cell-based. The settings on record: Homo sapiens. An outline of the steps:
as §1

The test system of data set [7] is CCRF-CEM. Kind of data set: Effective concentration required to inhibit the replication of HIV-1 by 50% in CEM/TK cells. The data set is classed as functional, cell-based. As to conditions: Homo sapiens. An outline of the steps:
as §1

Data set [8] can be described thus: Half-life was determined for the compound in heat inactivated cell extracts; stable. In kind it is ADME.
The nature of data set [9]: Half-life was determined for the compound in cell extracts (CE). In kind it is ADME. An outline of the steps: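 Total CEM-SS cell extracts, 37 °C, phosphotriester at 50 µM initial concentration. Samples analysed by on-line ISRP-cleaning HPLC (C18, acetonitrile gradient in 20 mM triethylammonium acetate pH 6.9, 267 nm). Products identified by HPLC-ESI-MS and/or co-injection. Relative amounts taken from peak areas. Half-lives derived from pseudo-first-order rate constants fitted by mono- or polyexponential regression.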

A short description of data set [10]: Half-life was determined for the compound in cell extracts pre-incubated with EDTA; stable. In kind it is ADME.
A short description of data set [11]: Half-life was determined for the compound in cell extracts pre-incubated with EDTA. The data set is classed as ADME.

In general, EC50 refers to the midpoint of the concentration-response curve. The term CC50 denotes the concentration that lowers cell viability or growth by half. A higher CC50 goes with lower toxicity to the cells. As a reminder, the logD is lipophilicity at a set pH, counting ionised and neutral species. In general, half-life refers to how long it takes for the measured level to halve. A high value points to slow decline.

Turning to `Cc1cn([C@H]2C[C@H](N=[N+]=[N-])[C@@H](COP(=O)(OCCSC(=O)C(C)(C)C)Oc3ccc(C[C@H](N)CO)cc3)O2)c(=O)[nH]c1=O` (stereo not given in full), the figures for the EC50 with MT4 [1], with CEM-SS [6] and in the data set with CCRF-CEM [7] were 0.018 µM, 0.007 µM and 7 µM, respectively. Further, the CC50 in the data set with CEM-SS [2], in the data set on MT4 [3] and with CCRF-CEM [4] was more than 100 µM throughout. The logD in [5] turned out to be 0.64.
With `Cc1cn([C@H]2C[C@H](N=[N+]=[N-])[C@@H](COP(=O)(OCCSC(=O)C(C)(C)C)Oc3ccc(C[C@H](NC(=O)OC(C)(C)C)C(=O)N(C(=O)OC(C)(C)C)C(=O)OC(C)(C)C)cc3)O2)c(=O)[nH]c1=O` (stereo not given in full), the EC50 in the data set with MT4 [1] came to 0.034 µM; in the data set with CEM-SS [6], 0.049 µM; with CCRF-CEM [7] it was 4 µM. The CC50 in the data set with CEM-SS [2], in the data set with MT4 [3] and in the data set with CCRF-CEM [4] was more than 10 µM each time. Besides, the logD in data set [5] stood at 5.
With `Cc1cn([C@H]2C[C@H](N=[N+]=[N-])[C@@H](COP(=O)(OCCSC(=O)C(C)(C)C)Oc3ccc(C[C@H]4COC(C)(C)N4C(=O)OC(C)(C)C)cc3)O2)c(=O)[nH]c1=O` (stereo not given in full), the EC50 with MT4 [1] is 0.098 µM; in the data set with CEM-SS [6], 0.031 µM; in the data set on CCRF-CEM [7] it was 9 µM. The CC50 with CEM-SS [2], with MT4 [3] and in the data set with CCRF-CEM [4] was more than 10 µM in each case. Further, the logD in data set [5] turned out to be 3.7.
Consider `Cc1cn([C@H]2C[C@H](N=[N+]=[N-])[C@@H](COP(=O)(OCCSC(=O)C(C)(C)C)Oc3ccc(C[C@H](N)C(N)=O)cc3)O2)c(=O)[nH]c1=O` (stereo not given in full), for which the concentration giving a half-maximal response (EC50) with MT4 [1] amounted to 0.016 µM; in the data set with CEM-SS [6], 0.002 µM; in the data set on CCRF-CEM [7], 4 µM. In addition, the CC50 in the data set with CEM-SS [2], in the data set with MT4 [3] and in the data set on CCRF-CEM [4] was more than 10 µM each time. In addition, the logD in data set [5] was determined as 1.27.
Turning to `CC(=O)N[C@@H](Cc1ccc(OP(=O)(OCCSC(=O)C(C)(C)C)OC[C@H]2O[C@@H](n3cc(C)c(=O)[nH]c3=O)C[C@@H]2N=[N+]=[N-])cc1)C(N)=O` (stereo not given in full), the EC50 with MT4 [1] came to 0.066 µM; in the data set on CEM-SS [6], 0.082 µM; in the data set on CCRF-CEM [7], 8 µM. Also, the CC50 in the data set with CEM-SS [2], with MT4 [3] and with CCRF-CEM [4] was more than 10 µM each time. The logD in [5] was 1.52.
On to `CC(=O)N(C(=O)OC(C)(C)C)[C@@H](Cc1ccc(OP(=O)(OCCSC(=O)C(C)(C)C)OC[C@H]2O[C@@H](n3cc(C)c(=O)[nH]c3=O)C[C@@H]2N=[N+]=[N-])cc1)C(=O)N(C(=O)OC(C)(C)C)C(=O)OC(C)(C)C` (stereo not given in full), for which the 50% effective concentration (EC50) turned out to be 0.032 µM with MT4 [1], 0.015 µM with CEM-SS [6] and 6 µM in the data set with CCRF-CEM [7]. Also, the CC50 with CEM-SS [2], in the data set with MT4 [3] and in the data set with CCRF-CEM [4] was more than 10 µM in each case. The logD in [5] came to 5.8.
Take `Cc1cn([C@H]2C[C@H](N=[N+]=[N-])[C@@H](COP(=O)(OCCSC(=O)C(C)(C)C)Oc3ccc(C[C@@H](CO)NC(=O)OC(C)(C)C)cc3)O2)c(=O)[nH]c1=O` (stereo not given in full): the EC50 in the data set with MT4 [1] worked out at 0.044 µM; in the data set with CEM-SS [6], 0.017 µM; in the data set on CCRF-CEM [7] it was 4 µM. The CC50 in the data set on MT4 [3] and in the data set with CCRF-CEM [4] was more than 10 µM throughout. The logD in [5] came out at 2.5.
On to `Cc1cn([C@H]2C[C@H](N=[N+]=[N-])[C@@H](COP(=O)(O)Oc3ccc(C[C@H](N)C(=O)O)cc3)O2)c(=O)[nH]c1=O.Cl`, for which the T1/2 result in data set [8] and in [10] was “stable” throughout. The compound also gave a half-life in data set [9] of 12.8 h.
`Cc1cn([C@H]2C[C@H](N=[N+]=[N-])[C@@H](COP(=O)(O)Oc3ccc(C[C@H](N)CO)cc3)O2)c(=O)[nH]c1=O.Cl`: the T1/2 result in data set [8] and in [10] was “stable” throughout. This compound showed a half-life in data set [9] of 68 h.
For the compound `CC(=O)N[C@@H](Cc1ccc(OP(=O)(O)OC[C@H]2O[C@@H](n3cc(C)c(=O)[nH]c3=O)C[C@@H]2N=[N+]=[N-])cc1)C(N)=O.Cl`, the half-life in data set [11] is 166 h; in data set [9] it was 19.3 h. Moreover, the T1/2 result in data set [8] was “stable”.
For `Cc1cn([C@H]2C[C@H](N=[N+]=[N-])[C@@H](COP(=O)(OCCSC(=O)C(C)(C)C)Oc3ccc(C[C@H](N)C(=O)O)cc3)O2)c(=O)[nH]c1=O` (stereo not given in full), the EC50 was 0.075 µM in the data set on MT4 [1], 0.006 µM with CEM-SS [6] and 29 µM in the data set on CCRF-CEM [7]. Besides, the CC50 is more than 100 µM in the data set with CEM-SS [2], more than 10 µM in the data set on MT4 [3] and more than 100 µM with CCRF-CEM [4]. Also, the logD in [5] was 0.25.
Consider `Cc1cn([C@H]2C[C@H](N=[N+]=[N-])[C@@H](CO)O2)c(=O)[nH]c1=O` [ZIDOVUDINE], for which the CC50 with CEM-SS [2], in the data set with MT4 [3] and in the data set with CCRF-CEM [4] was more than 100 µM each time. For the same compound, in data set [5], the logD was found to be 0.06. For the same compound, the EC50 with CEM-SS [6] is 0.003 µM; with CCRF-CEM [7], more than 100 µM.
